Source: PubChem BioAssay (several laboratories)
Only some compounds are listed: those with a hit (about 4% of all), similar ones and a draw of the others.
XBP1 UPR activ = activators of adaptive arm of unfolded protein response (XBP1); CHO-XBP1 luciferase reporter, IRE1-XBP1 UPR activation, luminescence; percent of tunicamycin response, DMSO as zero; activation, % at 20 µM; 330,000 compounds, 0.33% hits; AID 463104;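 active means versus positive control, 20 µM dose yields 30% or more activation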
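Assay system: CHO-XBP1 luciferase reporter cells; Schedule: 6 h treatment, 37 °C; Detection: glow luminescence from Steady-Glo reagent; Benchmarks: high control tunicamycin 10 µg/mL final, low control DMSO vehicle only.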
Granule exo inh = blocks lytic granule exocytosis; inhibition, % at 10 µM; 360,000 compounds, 0.66% hits; TALL-104 LAMP-1 surface exposure, flow cytometry; cells stimulated with thapsigargin and PMA;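 active means inhibition above about 55%, limit read from the data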
UPR CHOP act = activators of apoptotic arm of unfolded protein response (CHOP); activation, % at 10 µM; AID 449763; CHO-CHOP luciferase reporter, UPR activation, luminescence; percent of tunicamycin response over DMSO baseline; 330,000 compounds, 0.34% hits;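 active means at 10 µM dose, activation of 40% or more, normalized to positive control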
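measured by = luciferase luminescence | assay system = CHO-CHOP cells, stable luciferase reporter of PERK-eIF2a-CHOP signalling | amount = 500 reporter cells seeded per well | timing = 6 h compound exposure at 37 °C after overnight seeding | controls = positive tunicamycin 10 µg/mL, negative DMSO alone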
Mdm2-MdmX inh = human Mdm2/MdmX binding inhibition; SaOS-2 split-luciferase Mdm2/MdmX complementation, luminescence; inhibition, % at 8 µM; 330,000 compounds, 3% hits; AID 485346;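 active means inhibition of at least 50% at 8 µM in the primary screen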
ABHD5-PLIN5 inh = blocks binding of human ABHD5 to perilipin-5 | 360,000 compounds, 0.78% hits | Split G. princeps luciferase complementation, luminescence, 4 h | inhibition, % at 4 µM | AID 602281;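 active means inhibition above the mean inhibition across every tested compound plus 3 SD, cut at about 22% in these data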
Target sequence (Q00G26 whole entry, looked up): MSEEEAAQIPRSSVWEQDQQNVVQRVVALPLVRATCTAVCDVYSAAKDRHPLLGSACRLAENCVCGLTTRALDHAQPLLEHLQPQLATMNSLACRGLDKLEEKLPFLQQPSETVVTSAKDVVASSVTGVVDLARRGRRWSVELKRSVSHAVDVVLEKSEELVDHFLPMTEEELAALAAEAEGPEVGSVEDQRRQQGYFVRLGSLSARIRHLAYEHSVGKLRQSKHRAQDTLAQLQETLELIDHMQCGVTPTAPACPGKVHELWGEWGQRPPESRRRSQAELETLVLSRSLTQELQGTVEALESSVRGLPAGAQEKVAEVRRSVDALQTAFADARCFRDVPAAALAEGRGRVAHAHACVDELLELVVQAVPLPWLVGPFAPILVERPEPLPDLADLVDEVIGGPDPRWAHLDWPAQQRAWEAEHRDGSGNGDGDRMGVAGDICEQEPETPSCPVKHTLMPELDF
Target sequence (Q8WTS1 whole entry, looked up): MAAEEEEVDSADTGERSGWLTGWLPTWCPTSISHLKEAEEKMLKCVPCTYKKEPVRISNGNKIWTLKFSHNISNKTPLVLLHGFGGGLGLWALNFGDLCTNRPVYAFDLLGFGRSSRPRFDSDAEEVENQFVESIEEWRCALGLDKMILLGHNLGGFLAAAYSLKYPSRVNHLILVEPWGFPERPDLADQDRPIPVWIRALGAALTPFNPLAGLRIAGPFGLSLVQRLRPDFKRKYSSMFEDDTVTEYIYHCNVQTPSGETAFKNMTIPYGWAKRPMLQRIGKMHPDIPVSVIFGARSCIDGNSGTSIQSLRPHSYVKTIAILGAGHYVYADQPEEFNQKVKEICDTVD
Mdm2 MdmX conf = confirmation of human Mdm2/MdmX interaction inhibitors. shares compounds with Mdm2-MdmX inh. Mdm2-MdmX binding, luminescent assay. inhibition, % at 8 µM. 10,000 compounds, 55% hits. AID 489028; in the data active means inhibition above about 40%
FLuc counter = counter-screen for Mdm2/MdmX inhibitors: full-length luciferase. shares compounds with Mdm2-MdmX inh. SaOS-2 full-length luciferase counterscreen, luminescence. inhibition, % at 8 µM. 6,200 compounds, 77% hits. AID 504607;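 active means mean inhibition at 8 µM reaching about 37%, which flags the compound as non-specific, limit read from the data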;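 further: p53-null SaOS-2 cells with luciferase driven by a doxycycline-inducible promoter; compound on cells about two nights before reading with doxycycline added after day one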
Hits are given with their value; . = inactive; / = not tested or not shown; + = active, no number.

SMILES	XBP1 UPR activ	Granule exo inh	UPR CHOP act	Mdm2-MdmX inh	ABHD5-PLIN5 inh	Mdm2 MdmX conf	FLuc counter
O=C(Cn1c(=S)[nH]c2ccccc2c1=O)N1CCc2ccccc2C1	.	.	.	.	.	/	/
CC(C)CN(C(=O)COc1ccc(C(C)(C)C)cc1)C1CCS(=O)(=O)C1 (centres undefined)	.	.	.	.	.	/	/
Cc1ccc(S(=O)(=O)N(C)c2ccc(OCc3cccc(C)c3)cc2)cc1	.	.	.	.	.	/	/
CCc1nc(N=C(N)N)nc2ccccc12	.	/	.	59	/	.	/
Cc1n[nH]c(C)c1S(=O)(=O)N1CCc2ccccc2C1	.	.	.	.	.	/	/
CC[C@]12c3[nH]c4ccc(Cl)cc4c3CCN1C(=O)[C@@H](CC(=O)NCC13CC4CC(CC(C4)C1)C3)C[C@@H]2C(=O)N1CCN(C(=O)C2CC2)CC1	.	.	.	62.3	.	52.3	52.6
CCCCCCCn1c(NC(=O)CC)nc2ccccc21	.	.	.	77.3	.	41.5	51.5
COc1ccc(OCc2nnc(SCC(=O)N3CCOCC3)o2)cc1	.	.	.	.	.	/	/
Cc1cccn2c(=O)c3cc(C(=O)NC4CCCC4)n(C)c3nc12	.	.	.	51	.	51	67
COC(=O)c1ccc(Cl)c(NS(=O)(=O)c2ccc3c(c2)OCCO3)c1	.	.	.	53	.	47	55
COc1ccc(NC(=O)c2nc[nH]c2C(=O)Nc2ccccc2C)cc1	.	.	.	58.5	.	54.0	48.5
S=C(NNc1ccc2ccccc2c1)NC1CCCCC1	.	.	.	64	.	55	.
CCC(C)[C@H](NC(=O)NCc1ccc(F)cc1)C(=O)O (some centres undefined)	.	.	.	.	.	/	/
COc1cccc(/C=C2\SC(=S)N(CCC(=O)NCCc3ccc(O)cc3)C2=O)c1	.	.	.	99	.	84	.
Cc1ccccc1S(=O)(=O)Cc1ccc(C(=O)NC2CCCCC2)o1	.	.	.	.	.	/	/
Cc1ccc(S(=O)(=O)N2CCOC23CCN(C(=O)c2ccc(Cl)cc2Cl)CC3)cc1	.	.	.	.	.	/	/
CN[C@H](CC(=O)O)C(=O)O	.	.	.	.	.	/	/
O=C(CNC(=O)N1CC(=O)Nc2ccccc21)NCc1ccccc1	.	.	.	.	.	/	/
Cc1ccc(S(=O)(=O)CCc2nc3ccccc3n2CCC#N)cc1	.	.	.	62	.	.	.
CCOC(=O)C1=C(c2ccccc2)O/C(=C(/C#N)C(F)(F)F)S1	.	/	54	101	/	99	.
COc1cc([N+](=O)[O-])cc(/C=N/NC(=O)Cn2nc(C)cc2C)c1O	.	.	.	57	.	65	50
Cc1cc2oc(=O)cc(CN3CCN(C/C=C/c4ccccc4)CC3)c2cc1O	.	.	.	.	.	/	/
CC(=O)COc1ccc2c3c(c(=O)oc2c1)CCCC3	.	.	.	.	.	/	/
C=CCC[C@H](Cc1ccc(F)cc1)C(=O)OC[C@@H](NC(=O)[C@@H](CC=C)CC(=O)N(CCO)Cc1ccccc1)C(C)(C)C	.	.	.	50.3	.	.	/
CCOc1cccc2sc(N(CCCN(C)C)C(=O)c3ccc(S(=O)(=O)N(C)Cc4ccccc4)cc3)nc12	.	.	.	74	.	.	60
SMILES	XBP1 UPR activ	Granule exo inh	UPR CHOP act	Mdm2-MdmX inh	ABHD5-PLIN5 inh	Mdm2 MdmX conf	FLuc counter
NC(=O)c1oc2ccccc2c1NC(=O)c1ccc(F)cc1	.	.	.	.	.	/	/
CCC(C)Nc1nc(N)c([N+](=O)[O-])c(Nc2cc(OC)ccc2OC)n1 (centres undefined)	.	.	.	69	.	.	/
COc1ccc(C(=O)Sc2ccc(C)cc2)cc1OC	.	.	.	.	.	/	/
Cc1cc(OCC(=O)N2CCN(c3cccc(Cl)c3)CC2)c2c(C)c(C)c(=O)oc2c1	.	.	.	.	.	/	/
CCOC(=O)c1sc(Nc2cccc(C)c2C)nc1C	.	/	.	.	/	/	/
COc1ccc(-c2c[n+]3c4n2CCCCC4=C(c2ccccc2)C3)cc1	.	.	.	67	.	.	/
O=C(Cn1cc(C(F)(F)F)ccc1=O)NC(c1ccccc1)c1ccccc1	.	.	.	.	.	/	/
O=C(O)c1cccc(COc2ccc3c(c2)CCC3)c1	.	.	.	68	.	78	.
COCC(=O)N/N=C\c1cccc(OC)c1OC/C=C/c1ccccc1	.	.	.	55	.	.	/
CC(C)C(=O)N1CCN(c2ccc(NC(=O)c3ccc([N+](=O)[O-])o3)cc2Cl)CC1	/	.	/	/	.	/	/
CCc1ccccc1NC1=NCC(=O)N1C1CCCC1	.	.	.	.	.	/	/
NC(=O)c1oc2ccccc2c1NC(=O)c1ccc([N+](=O)[O-])o1	.	.	.	65	.	55	.
CCOC(=O)c1c[nH][nH]c1=O	.	.	.	.	.	/	/
O=C(O)C1(NS(=O)(=O)c2ccc(Cl)cc2)CCCCC1	.	.	.	.	.	/	/
CCO[C@@H]1OC(C(=O)NCc2nc3ccccc3[nH]2)=C[C@H](C2CC2)[C@H]1CCCO	.	.	.	.	.	/	/
O=C(c1cc(-c2cccs2)nn1-c1ccccc1)N1CCN(S(=O)(=O)c2ccccc2)CC1	.	.	.	54.5	.	.	91.6
COc1ccc(/C=C/c2nc3ccccc3c(=O)n2-c2cccc(C(=O)O)c2)cc1	.	.	.	.	.	/	/
COC(=O)c1ccc(COc2ccccc2/C=C(\C#N)C(=O)Nc2ccc(C)cc2)cc1	.	.	.	.	.	/	/
Cc1cc(C)c2nc(SCC(=O)Nc3cc(C)on3)c(C#N)cc2c1	.	.	.	57.8	.	.	/
O=C(N/N=C/c1cn(-c2cccs2)nc1-c1ccccc1)c1ccccc1O	.	.	.	63	.	.	/
CCCn1c(=O)c2ccccc2n2c(Sc3nnnn3-c3ccccc3)nnc12	.	.	.	.	.	/	/
CCOc1ccc(S(=O)(=O)NCc2ccncc2)cc1NC(=O)c1ccccc1F	.	.	.	66.5	.	.	/
COc1ccccc1NC(=O)c1c(Nc2ccccc2C)sc(C(=O)Nc2cccc(Cl)c2)c1N	.	.	.	75	.	.	/
Nc1nc(-c2ccccc2)nc(-c2ccccc2O)n1	.	.	.	62	.	.	/
CCOc1ccc(NC2c3ccccc3C(=O)N2c2ccc(Cl)cn2)cc1 (centres undefined)	.	.	.	.	.	/	/
